Compound activity deposited in PubChem by Johns Hopkins Ion Channel Center.
TRPC6 activator – mouse TRPC6 channel activation. 310,000 tested, 0.13% active. B-score at 10 µM. AID 2550. Q61143. HEK293-TRPC6 membrane potential dye fluorescence; stronger effect = higher value;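 active means B-score of the integrated fluorescence ratio above library mean plus 3 SD, and starting fluorescence ratio within library mean plus 5 SD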;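 further: higher score means more depolarization so channel activation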
TRPC6 inhibitor – blocks the mouse TRPC6 cation channel | Q61143 | HEK293-TRPC6, membrane potential dye, ACh-evoked depolarization; stronger effect = lower value | B-score at 10 µM | 310,000 tested, 1.1% active | AID 2553;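 active means B-score under library mean minus 3 SD, initial fluorescence not abnormally high, positive integrated signal ratio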;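 further: B-score derived from integrated fluorescence ratio over the kinetic read; more negative B-score means stronger inhibition of depolarization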
TRPC4 act – activators of mouse TRPC4 channel; HEK293 TRPC4beta/mu-opioid, Fluo4 calcium fluorescence; stronger effect = higher value; B-score at 10 µM; AID 2237; 310,000 tested, 0.49% active;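 active means B-score above 5 SD of library B-scores, and initial fluorescence ratio not above library mean plus 5 SD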;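 further: positive B-score marks a calcium rise read as TRPC4 activation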
Target sequence (Q9QUQ5 whole entry, looked up): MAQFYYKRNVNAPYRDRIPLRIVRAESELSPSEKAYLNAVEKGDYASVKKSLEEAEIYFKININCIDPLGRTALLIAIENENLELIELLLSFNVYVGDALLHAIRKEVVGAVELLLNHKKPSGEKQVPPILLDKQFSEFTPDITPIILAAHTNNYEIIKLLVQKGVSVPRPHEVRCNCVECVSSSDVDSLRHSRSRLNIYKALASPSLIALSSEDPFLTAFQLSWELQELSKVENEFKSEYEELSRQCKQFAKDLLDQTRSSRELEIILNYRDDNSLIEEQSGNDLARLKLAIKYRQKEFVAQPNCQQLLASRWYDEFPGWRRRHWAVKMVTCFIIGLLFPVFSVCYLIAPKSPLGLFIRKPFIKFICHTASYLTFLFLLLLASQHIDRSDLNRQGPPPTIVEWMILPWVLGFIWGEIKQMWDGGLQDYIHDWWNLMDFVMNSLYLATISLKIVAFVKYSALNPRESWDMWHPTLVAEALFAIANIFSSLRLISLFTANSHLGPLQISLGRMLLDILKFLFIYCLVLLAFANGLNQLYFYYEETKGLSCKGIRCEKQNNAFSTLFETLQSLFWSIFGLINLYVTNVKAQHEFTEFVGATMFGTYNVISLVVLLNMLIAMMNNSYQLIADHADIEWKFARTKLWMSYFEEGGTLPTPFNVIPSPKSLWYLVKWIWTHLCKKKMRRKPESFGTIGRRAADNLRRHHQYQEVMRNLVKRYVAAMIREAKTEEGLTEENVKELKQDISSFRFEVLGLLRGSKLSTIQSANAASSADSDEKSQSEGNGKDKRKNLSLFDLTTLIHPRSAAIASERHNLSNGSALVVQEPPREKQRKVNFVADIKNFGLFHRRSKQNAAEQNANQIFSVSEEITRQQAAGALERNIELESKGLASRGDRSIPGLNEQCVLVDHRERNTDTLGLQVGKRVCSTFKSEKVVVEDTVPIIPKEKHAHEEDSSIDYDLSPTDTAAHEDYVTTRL
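System – HEK293 cells stably co-expressing mouse TRPC4beta and mu-opioid receptor · Signal – Fluo4 calcium-sensitive dye fluorescence, kinetic, 1 Hz baseline · Benchmarks – buffer (low) and maximal DAMGO (high) · Read-out – B score of integrated fluorescence ratio per well · Incubation – dye loading 45 min room temperature, 110 s kinetic read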
TRPC4 block – blocks the mouse TRPC4 cation channel | Q9QUQ5 | HEK293 TRPC4beta/mu-opioid, DAMGO-evoked Fluo4 calcium flux; stronger effect = lower value | B-score at 10 µM | 300,000 tested, 0.39% active | AID 2247;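 active means B-score over 3 SD under the library average, no early fluorescence shift, positive overall ratio signal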
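test system = HEK293 cells with stable TRPC4beta plus mu-opioid receptor expression | detection = Fluo4 Ca2+ flux fluorescence | read-out = integrated fluorescence ratio relative to baseline, converted to per-well B score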
TRPC4 potent – TRPC4 (mouse) allosteric potentiation; Q9QUQ5; HEK293 TRPC4beta/mu-opioid, DAMGO EC20, Fluo-4 Ca2+ flux; stronger effect = higher value; B-score at 10 µM; 310,000 tested, 0.42% active;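 active means B-score of calcium response area above 5 SD of library B-scores, with initial fluorescence ratio within 5 SD of library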
TRPC4 spec 2 – second selectivity test of TRPC6 inhibitors: effect on mouse TRPC4; HEK293 TRPC4/MOR, membrane potential dye fluorescence; channel activated by saturating DAMGO dose; 920 tested, 42% active; inhibition, % at 10 µM; shares compounds with TRPC6 inhibitor; AID 2776;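 active means compounds whose fluorescence signal differed from control wells by over 3 SD, either direction, in both duplicate plates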
TRPC4 spec – selectivity of TRPC6 inhibitors: effect on mouse TRPC4; shares compounds with TRPC6 inhibitor; 920 tested, 61% active; activity change, negative = inhibition, % at 10 µM; HEK293 TRPC4/mu-opioid, membrane potential fluorescence;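 active means rise or fall in signal beyond 3 SD of buffer-only wells in both replicate plates, either sign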;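 further: integrated kinetic ratio of fluorescence range over baseline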
HEK293 MPD ctr 2-1 – second check of TRPC6 inhibitor effects in parental HEK293 cells | shares compounds with TRPC6 inhibitor | parental HEK293 membrane potential dye fluorescence; maximal acetylcholine challenge after compound addition | signal change vs control, % at 10 µM | 920 tested, 31% active | AID 2779;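 active means membrane potential signal moving either way by over 3 SD of the maximum-effect control, in both duplicate plates, meaning non-specific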
HEK293 MPD ctr-1 – checks TRPC6 inhibitor effects in parental HEK293 cells; membrane potential signal change, % at 10 µM; parental HEK293 membrane potential dye fluorescence; shares compounds with TRPC6 inhibitor; 920 tested, 60% active;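 active means membrane potential signal shifting up or down by more than 3 SD of buffer-only wells, on both duplicate plates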
HEK293 MPD ctr-2 – counter-screen for TRPC6 modulators: effect in parental HEK293 cells; AID 488924; 2,400 tested, 51% active; shares compounds with TRPC6 inhibitor; membrane potential signal change, % at 10 µM; membrane potential dye fluorescence;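 active means membrane potential signal moves up or down beyond 5 SD from buffer-only wells, on both duplicate plates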
HEK293 MPD ctr 2-2 – parental HEK293 nonspecific activity of TRPC6 modulators, second screen. membrane potential dye fluorescence; after compound, maximal acetylcholine stimulation. inhibition, % at 10 µM. 2,400 tested, 14% active. shares compounds with TRPC6 inhibitor;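 active means membrane potential signal drops by more than 5 SD from the mean control signal, in both duplicate plates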
TRPC4/MOR mod – mouse TRPC4 off-target activity of TRPC6 modulators; 2,400 tested, 69% active; percent change from control (negative = decrease, positive = increase), % at 10 µM; HEK293 TRPC4/mu-opioid, membrane potential fluorescence; shares compounds with TRPC6 inhibitor; AID 488927;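 active means membrane potential signal moved up or down beyond 5 SD of buffer control wells, in both duplicate plates, actives on both sides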
TRPC4 ctr inh 2 – mouse TRPC4 off-target activity of TRPC6 modulators, second screen; shares compounds with TRPC6 inhibitor; HEK293 TRPC4/mu-opioid, membrane potential dye fluorescence; stimulated with maximal-effect DAMGO; inhibition, % at 10 µM; 2,400 tested, 55% active; AID 488928;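 active means drop in membrane potential signal beyond 5 SD of the control wells in both duplicate plates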;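 further: TRPC4 counter screen for TRPC6 hits run under conditions tuned for TRPC6 not TRPC4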
TRPC6 block conf – confirmation of mouse TRPC6 inhibitors. shares compounds with TRPC6 inhibitor. HEK293-TRPC6, membrane potential dye, ACh-evoked depolarization. inhibition, % at 10 µM. 3,300 tested, 43% active. AID 488960;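 active means fluorescence ratio falls more than 5 SD below the full-stimulation control mean, in both duplicate runs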;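 further: integrated fluorescence ratio of peak minus minimum over baseline after agonist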
TRPC6 act confirm – mouse TRPC6 activator confirmation. shares compounds with TRPC6 inhibitor. HEK293-TRPC6 membrane potential dye fluorescence, FDSS. activation, % at 10 µM. 2,800 tested, 11% active. AID 488961;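 active means ratio signal rise beyond 5 SD above unstimulated control wells' mean, seen in both duplicate runs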
Each line names hits and unclear results; the compound was inactive in the other large screens (follow-up assays come after a bar, where shown). In the library only some 2.3% were active in any assay of this set; here they are far more common.

COCCN(CCOC)c1nc(S(=O)(=O)c2ccc(C)cc2)c(Cl)s1	TRPC6 inhibitor -5.4 | HEK293 MPD ctr-2 106% | HEK293 MPD ctr 2-2 inactive | TRPC4/MOR mod 24% | TRPC4 ctr inh 2 inactive | TRPC6 block conf inactive
COc1cccc(-c2nc(N3CCN(C)CC3)c3ccccc3n2)c1O	TRPC6 inhibitor -9.91 | HEK293 MPD ctr-2 -217.5% | HEK293 MPD ctr 2-2 inactive | TRPC4/MOR mod -44.0% | TRPC4 ctr inh 2 71.5% | TRPC6 block conf 51.5% | TRPC6 act confirm inactive
O=C1C2CC=CCC2C(=O)N1c1ccc(NCCc2ccccc2)c([N+](=O)[O-])c1 (stereo not given)	none
Cc1cccc(N(CC(=O)NC2CCCCC2)C(=O)c2c(C)noc2C)c1	TRPC6 inhibitor -6 | HEK293 MPD ctr-2 118% | HEK293 MPD ctr 2-2 inactive | TRPC4/MOR mod 24% | TRPC4 ctr inh 2 30% | TRPC6 block conf inactive
C=CCn1c(SCC(=O)Nc2sc3c(c2C#N)CCC3)nnc1C1COc2ccccc2O1 (stereo not given)	none
Cc1oc(-c2ccc(Cl)cc2)nc1CN1CCC(C(=O)N2CCN(Cc3ccccc3)CC2)CC1	TRPC6 activator 12 | HEK293 MPD ctr-2 226% | HEK293 MPD ctr 2-2 inactive | TRPC4/MOR mod 40% | TRPC4 ctr inh 2 68% | TRPC6 block conf inactive | TRPC6 act confirm 129%
CCc1ccc(NC(=O)CCC(=O)Nc2nnc(C(C)C)s2)cc1	none
N#C/C(C(N)=O)=c1/ccc2c(c1)N1C3=C(CCCC3)CC3CCCCC31N=2 (stereo not given)	TRPC6 inhibitor -12.4 | HEK293 MPD ctr-2 -262.5% | HEK293 MPD ctr 2-2 82.0% | TRPC4/MOR mod -52.5% | TRPC4 ctr inh 2 94.0% | TRPC6 block conf 80.0% | TRPC6 act confirm inactive
COc1ccc(CN2C(=O)c3cccnc3C2=O)cc1S(=O)(=O)NC(C)C	none
Cc1ccc(NC(=O)CCNS(=O)(=O)c2ccc3[nH]c(=O)oc3c2)cc1C	none
COc1ccc(NC(=S)NN2C(C)CCCC2C)cc1 (stereo not given)	none
COc1ccc(S(=O)(=O)N2CCN(C/C=C/c3ccccc3)CC2)cc1F	none
CCN(CC)CCN1C(=O)c2cccc3cc(N)cc(c23)C1=O	TRPC6 inhibitor -5.5 | HEK293 MPD ctr-2 531% | HEK293 MPD ctr 2-2 inactive | TRPC4/MOR mod -32% | TRPC4 ctr inh 2 61% | TRPC6 block conf 48% | TRPC6 act confirm inactive
COc1cccc(CN2CCC(n3nccc3NC(=O)CCOc3ccccc3)CC2)c1O	TRPC6 inhibitor -10.1 | TRPC4 spec 2 inactive | TRPC4 spec 1.8% | HEK293 MPD ctr 2-1 inactive | HEK293 MPD ctr-1 0.8% | TRPC6 block conf inactive | TRPC6 act confirm inactive
CCOC(=O)c1ccc(NC(=O)CSC2=NN3CCCC(=O)N=C3S2)cc1	none
CN(C)/C=C(\C#N)C(N)=C(C#N)C#N	none
COc1ccc(C2c3c(ncn(CCN4CCOCC4)c3=N)Oc3ccc4ccccc4c32)cc1OC (stereo not given)	TRPC6 inhibitor -5.1 | HEK293 MPD ctr-2 204% | HEK293 MPD ctr 2-2 inactive | TRPC4/MOR mod 34% | TRPC4 ctr inh 2 40% | TRPC6 block conf inactive
CCCn1c(NCc2c[nH]c3ccccc23)nc2ccccc21	TRPC6 inhibitor -8.5 | TRPC4 spec 2 25% | TRPC4 spec -16% | HEK293 MPD ctr 2-1 inactive | HEK293 MPD ctr-1 -209% | TRPC6 block conf inactive | TRPC6 act confirm inactive
COc1ccc(-c2csc3nc(C)nc(N4CCC(C)CC4)c23)cc1OC	TRPC6 inhibitor -6.6, TRPC4 potent 23 | TRPC4 spec 2 inactive | TRPC4 spec 3.6% | HEK293 MPD ctr 2-1 inactive | HEK293 MPD ctr-1 2.4% | TRPC6 block conf 59%
Cc1ccc(S(=O)(=O)NNC(=O)C2CCN(Cc3ccccc3)CC2)cc1	TRPC6 inhibitor -15 | TRPC4 spec 2 inactive | TRPC4 spec inactive | HEK293 MPD ctr 2-1 -14% | HEK293 MPD ctr-1 0.1% | TRPC6 block conf 84% | TRPC6 act confirm inactive
CN(C)CCCN(C(=O)c1ccc(S(=O)(=O)N2CCCCCC2)cc1)c1nc2c(F)cc(F)cc2s1	TRPC6 inhibitor -5.19, TRPC4 act 157 | HEK293 MPD ctr-2 inactive | HEK293 MPD ctr 2-2 inactive | TRPC4/MOR mod 20.0% | TRPC4 ctr inh 2 103.0% | TRPC6 block conf inactive | TRPC6 act confirm inactive
Cc1[nH]c2ccccc2c1CN1CCN(c2ccccn2)CC1	none
Cc1ccc2cc(CN(CCN3CCCC3)C(=O)Nc3ccc(F)cc3)c(=O)[nH]c2c1C	none
O=Cc1cn(-c2ccccc2)nc1-c1ccccc1	none
COc1c(/C=C2\SC(=Nc3ccccc3Cl)NC2=O)cccc1[N+](=O)[O-]	none
COc1ccc(-n2cnnc2SCC(=O)Nc2cc(S(=O)(=O)N3CCCCC3)ccc2C)cc1	TRPC6 inhibitor -6.1 | HEK293 MPD ctr-2 inactive | HEK293 MPD ctr 2-2 inactive | TRPC4/MOR mod inactive | TRPC4 ctr inh 2 inactive | TRPC6 block conf inactive | TRPC6 act confirm inactive
Cc1ccc(CN2CCNC(=O)C2CC(=O)N(C)CCc2ccccc2)cc1 (stereo not given)	none
Cc1cc(N2CCCC2)ccc1/C=C1\NC(=S)N(C)C1=O	TRPC6 activator 51.7, TRPC4 act 70 | HEK293 MPD ctr-2 inactive | HEK293 MPD ctr 2-2 inactive | TRPC4/MOR mod 33.0% | TRPC4 ctr inh 2 inactive | TRPC6 block conf inactive | TRPC6 act confirm 32.0%
O=C1CNC(=S)N1C(CO)c1ccccc1 (stereo not given)	none
